The subject of one assay is OVCAR-3. The assay is described as follows: Growth inhibition of human OVCAR3 cells. The assay is classed as functional. Summed up: (§1)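 NCI-60 five-dose testing, 10^-8 to 10^-4 M, given only to compounds with significant growth inhibition in the 10 μM one-dose screen. Five-dose assay may be repeated.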
Assay [1] can be described thus: Growth inhibition of human SF539 cells. The following applies: SF-539. The assay is classed as functional. The gist of the method:
as §1

Assay [2] deals with T1, DNA topoisomerase 1 (Homo sapiens) (UniProt P11387).
T1 sequence (whole entry): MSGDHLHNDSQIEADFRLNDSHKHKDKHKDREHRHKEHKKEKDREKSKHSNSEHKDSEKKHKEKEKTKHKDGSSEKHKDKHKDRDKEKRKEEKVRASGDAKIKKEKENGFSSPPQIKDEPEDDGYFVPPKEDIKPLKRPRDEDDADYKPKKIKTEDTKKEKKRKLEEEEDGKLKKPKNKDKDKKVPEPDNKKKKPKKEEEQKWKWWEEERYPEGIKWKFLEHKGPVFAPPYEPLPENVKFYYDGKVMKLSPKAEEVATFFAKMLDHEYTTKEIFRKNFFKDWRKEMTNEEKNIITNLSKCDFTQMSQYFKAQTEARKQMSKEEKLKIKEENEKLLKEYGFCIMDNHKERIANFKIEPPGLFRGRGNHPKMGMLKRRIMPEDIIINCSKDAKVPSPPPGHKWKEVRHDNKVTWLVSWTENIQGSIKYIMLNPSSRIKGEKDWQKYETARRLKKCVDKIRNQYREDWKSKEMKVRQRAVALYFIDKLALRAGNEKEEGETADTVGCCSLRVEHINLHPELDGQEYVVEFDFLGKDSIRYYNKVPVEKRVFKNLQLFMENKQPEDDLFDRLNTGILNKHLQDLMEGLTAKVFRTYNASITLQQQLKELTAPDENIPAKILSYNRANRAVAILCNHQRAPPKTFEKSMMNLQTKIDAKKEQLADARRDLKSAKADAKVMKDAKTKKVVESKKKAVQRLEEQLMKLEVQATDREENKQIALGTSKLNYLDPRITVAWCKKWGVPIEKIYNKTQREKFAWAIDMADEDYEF
Description: Inhibition of recombinant topoisomerase-1 (unknown origin) assessed as inhibition of 3'-[32P]-labeled DNA cleavage at 0.1 to 100 uM after 20 mins by PAGE analysis relative to control.

Another assay concerns HOP-62. The assay is described as follows: Growth inhibition of human HOP62 cells. Type of assay: functional. The gist of the method:
as §1

The subject of a further assay is DU-145. Description: Growth inhibition of human DU145 cells. Type of assay: functional. Summed up: as §1
A further assay concerns MCF7. Description: Growth inhibition of human MCF7 cells. The assay is classed as functional. The gist of the method: as §1
The next assay deals with HCT-116. Description: Growth inhibition of human HCT116 cells. The assay is classed as functional. The gist of the method: as §1
Assay [3] is described as follows: Cytotoxicity against human NCI60 cells assessed as cell growth at 10 uM relative to vehicle-treated control. The conditions noted are these: read-out: Activity. The assay is classed as functional. The gist of the method:
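NCI-60 one-dose screen: roughly 60 human cancer cell lines exposed to 10^-5 M (10 μM) compound. Value is growth percent of treated cells relative to vehicle-treated control, averaged across the panel.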

A further assay has as its system UACC-62. Description: Growth inhibition of human UACC62 cells. The assay is classed as functional. The gist of the method: as §1
Assay [4] addresses Tyrosyl-DNA phosphodiesterase 1 (Homo sapiens, UniProt Q9NUW8). The assay is described as follows: Inhibition of recombinant TDP1 (unknown origin) using N14Y as substrate after 15 mins by PAGE analysis. Summed up:
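Substrate is a 5'-[32P]-labelled single-stranded oligonucleotide with a 3'-phosphotyrosine (N14Y). It is incubated with 5 pM recombinant TDP1 ± test compound for 15 min at room temperature. Read-out is a gel.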

A further assay concerns SN12C. Description: Growth inhibition of human SN12C cells. The assay is classed as functional. The gist of the method:
as §1

SMILES strings stand for the structures. The source made the active and inactive calls. The calls are words filed in the database; no cut-off is given here.

Tyrosyl-DNA phosphodiesterase 1, sequence (Q9NUW8 whole entry): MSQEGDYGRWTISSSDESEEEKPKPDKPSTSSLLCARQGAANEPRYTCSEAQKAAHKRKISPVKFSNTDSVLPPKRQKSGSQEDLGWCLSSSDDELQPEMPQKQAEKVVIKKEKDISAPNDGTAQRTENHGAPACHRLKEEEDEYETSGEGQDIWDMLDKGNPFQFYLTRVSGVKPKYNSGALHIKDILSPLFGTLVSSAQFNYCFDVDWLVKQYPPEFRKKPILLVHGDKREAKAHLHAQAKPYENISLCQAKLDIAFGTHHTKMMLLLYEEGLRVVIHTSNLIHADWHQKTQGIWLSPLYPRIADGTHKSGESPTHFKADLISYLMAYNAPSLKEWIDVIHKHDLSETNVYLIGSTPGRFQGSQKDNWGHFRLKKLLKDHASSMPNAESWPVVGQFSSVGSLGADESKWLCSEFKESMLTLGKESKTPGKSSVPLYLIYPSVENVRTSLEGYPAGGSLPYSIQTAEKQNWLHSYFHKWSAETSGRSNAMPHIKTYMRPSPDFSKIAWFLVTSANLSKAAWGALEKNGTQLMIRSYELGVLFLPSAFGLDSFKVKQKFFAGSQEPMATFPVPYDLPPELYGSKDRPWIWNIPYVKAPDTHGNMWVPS

On to `COc1cc2c3c(n(C[C@H](O)[C@@H](O)[C@H](O)CO)c(=O)c2cc1OC)-c1cc2c(cc1C3=O)OCO2`, for which the concentration for 50% growth inhibition (GI50) in the assay on OVCAR-3 is 96 nM; in assay [1] it was 21 nM; in the assay with HOP-62, 27 nM; with DU-145 it was 138 nM; in the assay on MCF7, 34 nM; with HCT-116, 59 nM. Besides, the GI50 in the assay on UACC-62 amounted to 52 nM; in the assay with SN12C, 85 nM. For the same compound, the inhibition entry in assay [2] was “Active”. For the same compound, the growth at 10 µM in assay [3] worked out at 5.32%. For the same compound, the 50% inhibitory concentration (IC50) in assay [4] is over 111000 nM.

The GI50 is the concentration at which growth is held to half of that of the control. A word on the IC50: it is the concentration needed to halve the response being measured.

The values are drawn from ChEMBL document CHEMBL3124742, “Synthesis and biological evaluation of new carbohydrate-substituted indenoisoquinoline topoisomerase I inhibitors and improved syntheses of the experimental anticancer agents indotecan (LMP400) and indimitecan (LMP776)” (J Med Chem, 2014).
